Test results from ChEMBL document CHEMBL1137524, “Synthesis and antibacterial activity of pyranmycin derivatives with N-1 and O-6 modifications” (2007).
≈ marks a conversion by molar mass, not a printed value.

Columns and labels:
Type in all cases: functional
[1] = system: Escherichia coli; experiment: Antibacterial activity against aminoglycoside-resistant Escherichia coli TG1 pTZ19U-3 after 12 to 18 hrs
Summary of the method: (§1)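 Broth microdilution MIC. Bacteria grown in Trypticase Soy broth at 35 °C for 1–2 h, adjusted with broth to A625 0.08–0.1, then 100 µL diluted into 10 mL broth. Wells received diluted inoculum plus 2-fold serial dilutions of compound. Incubated 35 °C for 12–18 h. MIC taken as lowest concentration inhibiting growth, in µg/mL.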

[2] = system: Escherichia coli; experiment: Antibacterial activity against aminoglycoside-resistant Escherichia coli TG1 pSF815 after 12 to 18 hrs; summary of the method: as §1
[3] = system: Escherichia coli; experiment: Antibacterial activity against aminoglycoside-susceptible Escherichia coli TG1 after 12 to 18 hrs; summary of the method: as §1
[4] = system: Escherichia coli; experiment: Antibacterial activity against Escherichia coli ATCC 25922 after 12 to 18 hrs; summary of the method: as §1
[5] = system: Pseudomonas aeruginosa; experiment: Antibacterial activity against Pseudomonas aeruginosa ATCC 27853 after 12 to 18 hrs
Summary of the method: (§2)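 Broth microdilution in Trypticase Soy broth. Bacteria grown at 35 °C for 1–2 h, adjusted with broth to A625 0.08–0.1, then diluted 100 µL into 10 mL broth. 50 µL inoculum was combined with 50 µL of 2-fold serial compound dilutions and incubated at 35 °C for 12–18 h. MIC taken as the lowest concentration inhibiting growth.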

[6] = system: Staphylococcus aureus; experiment: Antibacterial activity against methicillin-resistant Staphylococcus aureus ATCC 33591 after 12 to 18 hrs; summary of the method: as §1
[7] = system: Klebsiella pneumoniae; experiment: Antibacterial activity against Klebsiella pneumoniae ATCC 13883 after 12 to 18 hrs; summary of the method: as §2
[8] = system: Klebsiella pneumoniae; experiment: Antibacterial activity against Klebsiella pneumoniae ATCC 700603 after 12 to 18 hrs; summary of the method: as §2

SMILES | MIC [1] [µg/mL] | MIC [2] [µg/mL] | MIC [3] [µg/mL] | MIC [4] [µg/mL] | MIC [5] [µg/mL] | MIC [6] [µg/mL] | MIC [7] [µg/mL] | MIC [8] [µg/mL]
C[C@H]1O[C@@H](O[C@@H]2[C@@H](OCCO)[C@H](NC(=O)[C@@H](O)CCN)C[C@H](N)[C@H]2O[C@H]2O[C@H](CN)[C@@H](O)[C@H](O)[C@H]2N)[C@H](O)[C@@H](O)[C@@H]1N | 16 (≈ 26.1 µM) | 8 (≈ 13.1 µM) | 2 (≈ 3.26 µM) | 16 (≈ 26.1 µM) | – | – | – | –
C[C@H]1O[C@@H](O[C@@H]2[C@@H](O)[C@H](N)C[C@H](N)[C@H]2O[C@H]2O[C@H](CN)[C@@H](O)[C@H](O)[C@H]2N)[C@H](O)[C@@H](O)[C@@H]1N | ≥ 32 | 8 (≈ 17.1 µM) | 8 (≈ 17.1 µM) | 8 (≈ 17.1 µM) | 4 (≈ 8.56 µM) | ≥ 32 | 4 (≈ 8.56 µM) | 16 (≈ 34.2 µM)
C[C@H]1O[C@@H](O[C@@H]2[C@@H](O)[C@H](NC(=O)[C@@H](O)CCN)C[C@H](N)[C@H]2O[C@H]2O[C@H](CN)[C@@H](O)[C@H](O)[C@H]2N)[C@H](O)[C@@H](O)[C@@H]1N | 4 (≈ 7.03 µM) | 2 (≈ 3.52 µM) | 4 (≈ 7.03 µM) | 8 (≈ 14.1 µM) | 2 (≈ 3.52 µM) | ≥ 32 | 1 (≈ 1.76 µM) | 1 (≈ 1.76 µM)
C[C@H]1O[C@@H](O[C@@H]2[C@@H](OCCN)[C@H](NC(=O)[C@@H](O)CCN)C[C@H](N)[C@H]2O[C@H]2O[C@H](CN)[C@@H](O)[C@H](O)[C@H]2N)[C@H](O)[C@@H](O)[C@@H]1N | 1 (≈ 1.63 µM) | 2 (≈ 3.27 µM) | 8 (≈ 13.1 µM) | 8 (≈ 13.1 µM) | 0.5 (≈ 0.817 µM) | ≥ 32 | 4 (≈ 6.54 µM) | 2 (≈ 3.27 µM)
CCCO[C@@H]1[C@@H](O[C@@H]2O[C@H](C)[C@@H](N)[C@H](O)[C@H]2O)[C@H](O[C@H]2O[C@H](CN)[C@@H](O)[C@H](O)[C@H]2N)[C@@H](N)C[C@H]1NC(=O)[C@@H](O)CCN | ≥ 32 | ≥ 32 | 8 (≈ 13.1 µM) | ≥ 32 | – | – | – | –
NCC[C@H](O)C(=O)N[C@@H]1C[C@H](N)[C@@H](O[C@H]2O[C@H](CN)[C@@H](O)[C@H](O)[C@H]2N)[C@H](O[C@@H]2O[C@H](CO)[C@H](O)[C@H]2O)[C@H]1O [BUTIROSIN A] | 0.5 (≈ 0.9 µM) | 0.5 (≈ 0.9 µM) | 1 (≈ 1.8 µM) | 4 (≈ 7.2 µM) | 1 (≈ 1.8 µM) | ≥ 32 | 1 (≈ 1.8 µM) | 1 (≈ 1.8 µM)
NC[C@@H]1O[C@H](O[C@H]2[C@@H](O)[C@H](O[C@@H]3[C@@H](O)[C@H](N)C[C@H](N)[C@H]3O[C@H]3O[C@H](CN)[C@@H](O)[C@H](O)[C@H]3N)O[C@@H]2CO)[C@H](N)[C@@H](O)[C@@H]1O [FRAMYCETIN] | ≥ 32 | 4 (≈ 6.51 µM) | 4 (≈ 6.51 µM) | 4 (≈ 6.51 µM) | 0.5 (≈ 0.813 µM) | ≥ 32 | 8 (≈ 13 µM) | 16 (≈ 26 µM)
NC[C@H]1O[C@H](O[C@H]2[C@H](O[C@@H]3O[C@H](CO)[C@@H](O)[C@H]3O)[C@@H](O)[C@H](N)C[C@@H]2N)[C@H](N)[C@@H](O)[C@@H]1O [RIBOSTAMYCIN] | ≥ 32 | 4 (≈ 8.8 µM) | 4 (≈ 8.8 µM) | 8 (≈ 17.6 µM) | – | – | – | –
